Rows were chosen to be rich in hits. Some 2.3% of all compounds tested hit in one or more screens of this group.
PAFAH2 inh – PAFAH2 (human) inhibition; recombinant PAFAH2, FP-rhodamine activity probe, fluorescence polarization; inhibition, % at 3.39 µM; actives 0.99% (n = 340,000);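 active means inhibition above the mean over all tested compounds plus 3 SD, cut at about 30% in these data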;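 further: inhibitors block probe labeling of enzyme so polarization drops; 0% = enzyme with DMSO and 100% = wells lacking PAFAH2 protein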
TDP2 inh – TDP2 (human) inhibition, absorbance primary screen; recombinant TDP2, T5PNP hydrolysis, p-nitrophenol absorbance 415 nm; inhibition, % at 12.8 µM; actives 0.34% (n = 370,000);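 active means inhibition above the mean of all tested compounds plus 3 SD, set per campaign, cut at about 25% in these data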;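 further: 0% = DMSO with enzyme and 100% = buffer with substrate but no TDP2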
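Test system: Human TDP2 enzyme | Reagent: 5 mM T5PNP | Compound dosing: 12.8 µM single point, 1% DMSO | Incubation: Enzyme reaction with compound for 2 h at 37 °C | Technique: p-Nitrophenol epi absorbance | Read-out: % inhibition relative to enzyme-containing and enzyme-free wells | Benchmarks: High control without enzyme, low control DMSO plus TDP2 | Replicates: Singlicate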
PAFAH1B2 inh – inhibitors of human PAFAH1B2 | inhibition, % at 3.39 µM | actives 1.2% (n = 340,000) | AID 492953 | P68402 | recombinant PAFAH1B2, FP-rhodamine activity probe, fluorescence polarization;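 active means inhibition above the mean of all tested compounds plus 3 SD, cut at about 24% in these data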;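 further: 0% = enzyme with DMSO and 100% = wells lacking PAFAH1B2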
PAFAH1B3 inh – PAFAH1B3 (human) inhibition. recombinant PAFAH1B3, FP-rhodamine probe, fluorescence polarization. inhibition, % at 3.39 µM. Q15102. AID 492972. actives 0.28% (n = 340,000);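 active means inhibition above the screen-wide average of all tested compounds plus 3 SD, cut at about 25% in these data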;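 further: 0% = enzyme with DMSO only and 100% = wells lacking PAFAH1B3 protein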
Apaf-1 inh – human Apaf-1 inhibition; O14727; reconstituted apoptosome caspase-3 activity, DEVD-Rh110 fluorescence; inhibition, % at 20 µM; actives 0.71% (n = 330,000); AID 489030; active means inhibition of at least 40% at 20 µM;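 further: plate controls were DMSO wells for no effect and DEVD-CHO caspase inhibitor wells for full effect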
Target sequence (O14727 whole entry, looked up): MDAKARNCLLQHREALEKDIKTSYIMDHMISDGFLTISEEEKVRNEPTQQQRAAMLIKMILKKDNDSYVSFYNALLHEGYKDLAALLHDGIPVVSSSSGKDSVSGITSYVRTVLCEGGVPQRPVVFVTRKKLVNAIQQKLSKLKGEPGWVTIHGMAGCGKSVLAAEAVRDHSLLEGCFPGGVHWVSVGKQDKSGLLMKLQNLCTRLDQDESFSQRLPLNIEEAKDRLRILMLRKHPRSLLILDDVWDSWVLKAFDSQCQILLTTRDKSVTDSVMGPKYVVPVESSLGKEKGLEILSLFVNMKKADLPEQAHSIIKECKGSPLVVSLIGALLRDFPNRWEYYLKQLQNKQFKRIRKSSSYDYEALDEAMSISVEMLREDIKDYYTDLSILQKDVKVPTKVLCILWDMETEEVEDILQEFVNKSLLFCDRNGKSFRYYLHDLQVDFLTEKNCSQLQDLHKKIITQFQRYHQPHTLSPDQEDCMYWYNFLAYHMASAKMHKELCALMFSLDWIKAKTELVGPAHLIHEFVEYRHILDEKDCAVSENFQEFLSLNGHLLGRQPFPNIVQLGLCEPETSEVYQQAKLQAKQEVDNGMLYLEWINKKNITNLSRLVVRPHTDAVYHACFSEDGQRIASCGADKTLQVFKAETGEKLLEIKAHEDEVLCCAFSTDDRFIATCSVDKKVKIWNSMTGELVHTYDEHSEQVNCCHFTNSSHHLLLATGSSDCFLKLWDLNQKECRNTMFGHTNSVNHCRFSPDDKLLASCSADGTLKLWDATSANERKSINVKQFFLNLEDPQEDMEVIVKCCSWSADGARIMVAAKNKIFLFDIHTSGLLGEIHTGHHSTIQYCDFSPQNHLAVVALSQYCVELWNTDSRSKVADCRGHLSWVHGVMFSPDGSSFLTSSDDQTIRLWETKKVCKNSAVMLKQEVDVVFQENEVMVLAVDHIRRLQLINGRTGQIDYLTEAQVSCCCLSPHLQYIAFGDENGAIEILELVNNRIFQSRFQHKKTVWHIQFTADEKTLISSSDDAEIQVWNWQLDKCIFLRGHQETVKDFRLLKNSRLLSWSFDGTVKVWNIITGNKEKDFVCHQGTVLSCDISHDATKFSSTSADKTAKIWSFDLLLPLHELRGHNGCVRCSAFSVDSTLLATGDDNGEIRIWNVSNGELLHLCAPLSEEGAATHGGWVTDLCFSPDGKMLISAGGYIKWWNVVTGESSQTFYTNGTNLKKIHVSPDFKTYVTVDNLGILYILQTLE
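Medium: Hepes buffer, pH 7.5 / System: biochemical Apaf-1 apoptosome reconstitution / Measured by: Rh110 fluorescence, excitation 480 nm, emission 540 nm / Times: compound with Apaf-1, dATP, procaspase-3 30 min, then 50 min reaction, room temperature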
PAFAH2 FP conf – PAFAH2 (human) inhibition, confirmed; recombinant PAFAH2, FP-rhodamine activity probe, fluorescence polarization; inhibition, % at 3.39 µM; shares compounds with PAFAH2 inh; actives 65% (n = 2,300);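 active means mean inhibition over three repeats above a set limit taken from the earlier primary screen, cut at about 30% in these data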;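 further: inhibitor blocks binding of rhodamine activity probe so polarization falls; 0% = enzyme with DMSO and 100% = wells lacking PAFAH2 protein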
* marks the source's active call; other numbers are inactive results.

How did Cc1onc(-c2ccccc2)c1-c1nc2cc(Cl)ccc2c(=O)o1 do in these assays?
TDP2 inh: 3.2; Apaf-1 inh: 12.2

Results for COc1cc(NC(=O)C2CCCN(S(=O)(=O)c3ccc(C)c(C)c3)C2)cc(OC)c1 (stereo unspecified) ?
TDP2 inh: 7.5

Results for Cc1ccccc1NC(=O)C1Cc2ccccc2C(=O)O1 (stereo unspecified) ?
PAFAH2 inh: 36.0*; TDP2 inh: 1.0; PAFAH1B2 inh: 3.7; PAFAH1B3 inh: 13.2; Apaf-1 inh: 8.2; PAFAH2 FP conf: 30.3*

How did O=C(NCC1COCCO1)C1CCN(S(=O)(=O)c2ccc(Br)s2)CC1 (stereo unspecified) do in these assays?
TDP2 inh: 11.6

What do the screens show for `CC1CC1C(=O)OCC(=O)Nc1ncc(Cl)cc1Cl` (stereo unspecified)?
PAFAH2 inh: 31.2*; TDP2 inh: -1.0; PAFAH1B2 inh: 2.9; PAFAH1B3 inh: 8.4; Apaf-1 inh: 0.1; PAFAH2 FP conf: 17.3

Results for COc1cc(C(=O)OCC(=O)NCC2CCCCC2)ccc1OCC(C)C ?
PAFAH2 inh: 67.5*; TDP2 inh: -1.4; PAFAH1B2 inh: 2.1; PAFAH1B3 inh: -2.2; Apaf-1 inh: 9.6; PAFAH2 FP conf: 60.6*

Results for COc1ccc(-c2nc3ccccc3nc2-c2ccc(OC)c(OC)c2)cc1OC ?
PAFAH2 inh: -1.5; TDP2 inh: 19.4; PAFAH1B2 inh: 3.4; PAFAH1B3 inh: 4.2; Apaf-1 inh: 12.3

What do the screens show for `CCN(CC)S(=O)(=O)c1ccc(C)c(NC(=O)COC(=O)C=C(C)C)c1`?
PAFAH2 inh: 33.0*; TDP2 inh: -0.9; PAFAH1B2 inh: 2.2; PAFAH1B3 inh: 2.0; Apaf-1 inh: -12.4; PAFAH2 FP conf: 47.6*

Results for CCN(c1ccccc1)S(=O)(=O)c1cc(C(=O)Nc2ccc(F)c(F)c2)ccc1F ?
PAFAH2 inh: -40.8; TDP2 inh: -4.1; PAFAH1B2 inh: 11.1; PAFAH1B3 inh: -27.5; Apaf-1 inh: 2.1

Results for COc1ccc(C(=O)N(C)[C@H]2C[C@H]3c4[nH]c5c(-c6ccccc6)cccc5c4CCN3C(=O)[C@H]2[C@H](C)O)cc1 ?
TDP2 inh: -0.7

What do the screens show for `CC(=O)CC[C@H]1CC[C@]2(CCCN(Cc3nccn3C)C2)O1`?
TDP2 inh: -3.0

Results for O=C(O)c1ccc(CNC(=O)c2ccccc2NC(=O)c2ccc([N+](=O)[O-])cc2)cc1 ?
PAFAH2 inh: 37.8*; TDP2 inh: 8.2; PAFAH1B2 inh: 3.7; PAFAH1B3 inh: 3.8; Apaf-1 inh: 6.4; PAFAH2 FP conf: 29.8*

What do the screens show for `Cc1nn(-c2ccccc2)c2sc(C(=O)NCC3CCCO3)cc12` (stereo unspecified)?
TDP2 inh: -1.2

Results for Clc1ccc(C2Nc3cccc4cccc(c34)N2)cc1 ?
PAFAH2 inh: -2.9; TDP2 inh: 0.6; PAFAH1B2 inh: 11.7; PAFAH1B3 inh: 13.3; Apaf-1 inh: 13.8

What do the screens show for `COc1ccc2oc(C(=O)OCC(=O)NC(C)(C#N)C3CC3)c(C)c2c1` (stereo unspecified)?
PAFAH2 inh: 46.6*; TDP2 inh: 1.7; PAFAH1B2 inh: 3.3; PAFAH1B3 inh: 7.5; Apaf-1 inh: -0.8; PAFAH2 FP conf: 40.6*

Results for O=C1NN(c2ccccc2)C(=O)/C1=C/c1ccc(-c2ccc(C(=O)O)cc2)o1 ?
PAFAH2 inh: 31.2*; TDP2 inh: 1.2; PAFAH1B2 inh: 8.2; PAFAH1B3 inh: 12.0; Apaf-1 inh: 6.8; PAFAH2 FP conf: 13.5

How did CCN1CCCCC(NC(=O)COCc2ccccc2)C1=O (stereo unspecified) do in these assays?
TDP2 inh: 4.8

What do the screens show for `Oc1ccc(Cc2ccccc2Cl)c(O)c1`?
PAFAH2 inh: 0.6; TDP2 inh: 0.0; PAFAH1B2 inh: 6.4; PAFAH1B3 inh: 7.1

How did Cc1ccc(C(=O)OCC(=O)Nc2cc(F)ccc2F)cc1NC(=O)c1ccco1 do in these assays?
PAFAH2 inh: 77.7*; TDP2 inh: -22.4; PAFAH1B2 inh: 2.0; PAFAH1B3 inh: -2.4; Apaf-1 inh: -1.8; PAFAH2 FP conf: 70.3*

Results for C=CCOc1ccc(/C=C/C(=O)OCC(=O)NCc2ccco2)cc1 ?
PAFAH2 inh: 46.1*; TDP2 inh: -11.7; PAFAH1B2 inh: -0.3; PAFAH1B3 inh: 7.9; Apaf-1 inh: -1.2; PAFAH2 FP conf: 36.3*

What do the screens show for `CC(C)CN1C(=O)[C@]2(CC(=O)N(C)C2c2ccccc2)c2cc(-n3cc(CO)nn3)ccc21` (stereo partly specified)?
TDP2 inh: -10.4

How did Cc1nc(SCC(N)=O)[nH]c(=O)c1C do in these assays?
TDP2 inh: 8.6

What do the screens show for `COc1ccc(CNS(=O)(=O)c2cc3c(cc2Br)CC(C)N3C(C)=O)cc1` (stereo unspecified)?
TDP2 inh: 6.2

What do the screens show for `Cc1ccc(/C=C/C(=O)OCC(=O)NC(C)C)o1`?
PAFAH2 inh: 34.8*; TDP2 inh: -7.2; PAFAH1B2 inh: 4.5; PAFAH1B3 inh: 3.6; Apaf-1 inh: 2.8; PAFAH2 FP conf: 5.8

How did CCN1Cc2nnn(Cc3ccccc3)c2-c2cc(N3CCCC3)ccc2S1(=O)=O do in these assays?
TDP2 inh: 8.9

How did O=C(COC(=O)c1ccccc1O)NC12CC3CC(CC(C3)C1)C2 do in these assays?
PAFAH2 inh: 68.3*; TDP2 inh: -2.3; PAFAH1B2 inh: 10.9; PAFAH1B3 inh: 8.2; Apaf-1 inh: 5.1; PAFAH2 FP conf: 62.7*

Results for COc1cc(C(=O)OCC(=O)NC2CCCCC2)cc2c1OCCO2 ?
PAFAH2 inh: 74.0*; TDP2 inh: -0.4; PAFAH1B2 inh: -0.1; PAFAH1B3 inh: 2.7; Apaf-1 inh: -4.9; PAFAH2 FP conf: 65.7*

What do the screens show for `O=C(COC(=O)c1ccc2c(c1)OCO2)Nc1ncc(Cl)cc1Cl`?
PAFAH2 inh: 40.1*; TDP2 inh: 0.6; PAFAH1B2 inh: 3.8; PAFAH1B3 inh: 2.4; Apaf-1 inh: -4.2; PAFAH2 FP conf: 37.5*

Results for Cc1nnc(SCC2=C(C(=O)O)N3C(=O)C(NC(=O)Cc4ccccc4)C3SC2)s1 (stereo unspecified) ?
PAFAH2 inh: 79.4*; TDP2 inh: 0.1; PAFAH1B2 inh: 2.1; PAFAH1B3 inh: 2.7; Apaf-1 inh: 1.8; PAFAH2 FP conf: 65.4*

What do the screens show for `CCOc1ccc(-c2nc3ccccc3c(=O)o2)cc1`?
PAFAH2 inh: 54.2*; TDP2 inh: -5.8; PAFAH1B2 inh: -4.5; PAFAH1B3 inh: 3.0; Apaf-1 inh: -3.9; PAFAH2 FP conf: 60.4*

How did O=C(OCc1cn(Cc2ccc(F)c(F)c2)nn1)N1CCOCC1 do in these assays?
TDP2 inh: 4.3

Assay outcomes (PubChem BioAssay)
